ChEMBL document CHEMBL1240376, “Characterization of small ColE-like plasmids mediating widespread dissemination of the qnrB19 gene in commensal enterobacteria” (2010)
In brackets after ≈: the same amount, converted by molar mass.

Experiments:
Type in all cases: functional
Escherichia coli [1] = assay: Antibacterial activity against tetracycline sulfamethoxazole streptomycin kanamycin-resistant Escherichia coli isolate M66-6 carrying qnrB19 gene
Method in brief: (§1)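 MICs determined by broth microdilution following CLSI guidelines, with E. coli ATCC 25922 as quality-control strain in every run. Disk diffusion susceptibility was also performed per CLSI.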

Escherichia coli [2] = assay: Antibacterial activity against tetracycline trimethoprim sulfamethoxazole kanamycin-resistant Escherichia coli isolate C14-9 carrying qnrB19 gene; method in brief: as §1
Escherichia coli [3] = assay: Antibacterial activity against ampicillin tetracycline trimethoprim sulfamethoxazole streptomycin-resistant Escherichia coli isolate Y6-7 carrying qnrB19 gene; method in brief: as §1
Escherichia coli [4] = assay: Antibacterial activity against Escherichia coli HB101; method in brief: as §1
Escherichia coli [5] = assay: Antibacterial activity against ampicillin sulfamethoxazole streptomycin kanamycin-resistant Escherichia coli isolate V6-9 carrying qnrB19 gene; method in brief: as §1
Escherichia coli [6] = assay: Antibacterial activity against ampicillin tetracyclin streptomycin kanamycin-resistant Escherichia coli isolate V32-1 carrying qnrB19 gene; method in brief: as §1

Compound | MIC (Escherichia coli [1]) [mg/L] | MIC (Escherichia coli [2]) [mg/L] | MIC (Escherichia coli [3]) [mg/L] | MIC (Escherichia coli [4]) [mg/L] | MIC (Escherichia coli [5]) [mg/L] | MIC (Escherichia coli [6]) [mg/L]
CCn1cc(C(=O)O)c(=O)c2ccc(C)nc21 [NALIDIXIC ACID] | 16 (≈ 68.9 µM) | 32 (≈ 138 µM) | 16 (≈ 68.9 µM) | 4 (≈ 17.2 µM) | 32 (≈ 138 µM) | 32 (≈ 138 µM)
CCn1cc(C(=O)O)c(=O)c2cc(F)c(N3CCNCC3)cc21 [NORFLOXACIN] | 0.25 (≈ 0.783 µM) | 0.5 (≈ 1.57 µM) | 0.25 (≈ 0.783 µM) | 0.003 (≈ 0.00939 µM) | 0.5 (≈ 1.57 µM) | 0.25 (≈ 0.783 µM)
C[C@H]1COc2c(N3CCN(C)CC3)c(F)cc3c(=O)c(C(=O)O)cn1c23.C[C@H]1COc2c(N3CCN(C)CC3)c(F)cc3c(=O)c(C(=O)O)cn1c23.O [LEVOFLOXACIN] |  | 0.25 |  | 0.0075 | 0.25 | 0.25
